Rows were chosen to be rich in hits. Some 2% of all compounds tested hit in one or more screens of this group.
PKD1 kinase inh: inhibitors of human PKD1 kinase. inhibition, % (concentration not given with the values). Q15139. AID 797. PKD1 kinase fluorescence polarization assay. 200,000 tested, 0.056% active
Runt-SMMHC FRET: inhibitors of human RUNX1 Runt domain binding to CBFb-SMMHC; Q01196+Q13951; Cerulean-Runt/Venus-CBFb-SMMHC FRET ratio 530/480, 1 h; inhibition, % at 20 µM; 220,000 tested, 0.74% active;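 active = mean inhibition across duplicate retests at 20 µM reaching about 50%, limit read from the data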;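 also: 0% = DMSO wells and 100% = wells with excess untagged CBFb-SMMHC; inhibitors lower the FRET ratio by blocking Runt binding to CBFb-SMMHC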
Target sequence (Q01196 whole entry, looked up, the tested form may be a part): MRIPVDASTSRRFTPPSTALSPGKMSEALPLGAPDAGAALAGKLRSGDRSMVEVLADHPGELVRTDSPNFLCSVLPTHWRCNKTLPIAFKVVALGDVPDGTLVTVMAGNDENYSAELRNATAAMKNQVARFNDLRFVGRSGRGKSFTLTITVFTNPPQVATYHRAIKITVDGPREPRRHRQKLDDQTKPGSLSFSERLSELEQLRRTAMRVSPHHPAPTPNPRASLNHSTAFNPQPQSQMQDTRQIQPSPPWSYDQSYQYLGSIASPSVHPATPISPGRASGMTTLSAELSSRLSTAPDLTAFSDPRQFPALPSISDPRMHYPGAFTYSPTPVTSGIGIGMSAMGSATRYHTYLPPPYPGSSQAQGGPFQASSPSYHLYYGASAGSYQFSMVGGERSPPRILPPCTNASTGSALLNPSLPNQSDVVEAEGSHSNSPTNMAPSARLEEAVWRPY
Target sequence (Q13951 whole entry, looked up, the tested form may be a part): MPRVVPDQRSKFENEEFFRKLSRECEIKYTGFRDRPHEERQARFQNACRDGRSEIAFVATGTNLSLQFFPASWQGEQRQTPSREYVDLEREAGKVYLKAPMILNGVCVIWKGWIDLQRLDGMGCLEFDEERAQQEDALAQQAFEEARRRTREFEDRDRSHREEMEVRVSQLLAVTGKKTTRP
MEX-5 binding: C. elegans MEX-5 TCR-2 RNA binding activity; MEX-5/FITC-TCR2 RNA binding, fluorescence polarization; stronger effect = lower value; activity score (negative = inhibition of binding), % at 10 µM; Q9XUB2; 300,000 tested, 0.38% active; AID 1832;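 active = inhibition past about -25% in most replicates, and total fluorescence under double the plate's negative control median, limit read from the data; inconclusive = replicates evenly split on the limit, or fluorescence at least double controls; inactive = too little inhibition in most replicates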;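 also: 0% = DMSO and -100% = 5 µM competing unlabeled TCR2 RNA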
Runt-CBFb FRET: Runt domain-CBFb interaction inhibition | Cerulean-Runt/Venus-CBFb FRET ratio 530/480, 1 h | Q01196+Q13951 | AID 1496 | inhibition, % at 20 µM | 220,000 tested, 0.46% active;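 active = inhibition over about 50% at 20 µM in the single-dose screen, limit read from the data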;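 also: 0% = DMSO wells and 100% = excess unlabeled CBFb competitor control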
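Assay system: Cerulean-Runt domain fusion protein, energy donor; Signal: fluorescence energy transfer, 422 nm excitation, 530/480 nm emission; Timing: 1 h compound exposure, room temperature; Control set: unlabeled CBFb; Medium: Tris buffer pH 7.5 with salts and BSA; Compound: single test concentration of 20 µM, 1% DMSO final; Probe or stimulus: Venus-CBFb 100 nM.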
RanGTP-Impb inh: inhibitors of RanGTP-importin-beta interaction, primary screen, biochemical, FRET, CFP-Ran, YFP-importin-beta, homogeneous. 300,000 tested, 1.1% active. inhibition, % (test concentration not listed). cell-free CFP-Ran/YFP-importin-beta FRET ratio;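 active = more than half of the replicate wells show a fall in the fluorescence ratio signal beyond about 16%, limit read from the data, passing the limit was not always enough; inconclusive = exactly half of the replicate wells pass the set limit; inactive = fewer than half of replicates pass the limit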;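 also: 0% = DMSO wells and 100% = Ran loaded with GDP instead of GTP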
EBV gp42 inh: EBV gp42 inhibition. Q1HVG2. Fluorescence polarization binding assay, mP read-out. inhibition, % (tested at 21.74 µM). 220,000 tested, 0.42% active. AID 1085
* = called active by the depositor; i = inactive; ? = inconclusive; . = no result shown. Rule as the data show it, unless noted: active = inhibition above about 50%; inactive = the rest.

SMILES	PKD1 kinase inh	Runt-SMMHC FRET	MEX-5 binding	Runt-CBFb FRET	RanGTP-Impb inh	EBV gp42 inh
Cc1ccccc1-n1c(SCc2c(C)noc2C)nnc1-c1ccncc1	-9	2	3	1	?	-16
Cn1c(N=Nc2ccc(N3CCOCC3)cc2)[n+](C)c2ccccc21	0	10	-31*	8	1	-1
O=C(Nc1nnc(-c2ccccc2Cl)o1)c1cc2cc([N+](=O)[O-])ccc2s1	2	-3	.	-2	.	68*
O=C(Nc1ccncc1)Nc1ccc(F)cc1F	2	-6	2	2	-2	73*
N#C/C(=C/c1ccc(-c2ccccc2)o1)c1nc(-c2cccs2)cs1	-1	-159	.	-23	.	99*
COc1ccc(N/C=C\C(=O)c2ccc(Br)cc2)cc1OC	-8	-109	2	-30	0	-133
O=C(CN(Cc1ccc(F)cc1)C(=O)CNS(=O)(=O)c1ccccc1)NCc1ccco1	.	.	0	.	-1	.
C=C1c2cc(OC)ccc2NC(=O)N1CC	4	-27	-2	-2	-1	52*
O=C(Nc1ccc(S(=O)(=O)N2CCCC2)cc1)c1cc(F)c(F)cc1Cl	.	.	0	.	-3	.
Cc1ccccc1NC(=O)c1cc2c(=O)n3cccc(C)c3nc2s1	.	.	-1	.	84*	.
CCOC(=O)/C(C#N)=C/c1c(N2CCN(Cc3ccc4c(c3)OCO4)CC2)nc2c(C)cccn2c1=O	.	-17	3	-11	-36	-22
Cc1ccc(S(=O)(=O)N2CCOCC2)cc1NC(=O)COC(=O)c1cc(=O)[nH]c2ccccc12	2	3	-1	2	26*	-12
O=c1c2ccccc2oc2ccc(C#CC3(O)CCCCC3)cc12	.	.	-3	.	1	.
O=Cc1c(N2CCC3(CC2)OCCO3)nc2ccccn2c1=O	.	2	0	0	4	-19
CCc1cc2c(CN3CCN(CCO)CC3)cc(=O)oc2cc1O	-4	62*	-3	70*	113*	7
Cc1cc(=O)oc2c(CN3CC(C)OC(C)C3)c(O)c(Cl)cc12 (stereo not drawn)	-8	136*	-9	108*	34*	30
Cc1ccc(C(=O)NCc2cccnc2)cc1S(=O)(=O)N1CCCCCC1	.	.	-2	.	-3	.
COc1ccc(C=C2C(=O)OC(C)(C)OC2=O)cc1OC	.	-4	-50*	1	1	-4
COc1ccc(S(=O)(=O)N2CCCC2CNC(=O)C(=O)Nc2cccc(F)c2)cc1 (stereo not drawn)	.	.	-1	.	?	.
O=C(CSCc1c(F)cccc1F)Nc1ccccc1	.	.	3	.	0	.
O=C(O)C1Nc2ccc(Br)cc2C2C=CCC12 (stereo not drawn)	.	.	-30*	.	-7	.
Cc1[nH][nH]c(=O)c1/C=N/N1CCOCC1	2	-3	-27*	0	0	-12
CN(C)c1nnnn1-c1ccc(OC(F)(F)F)cc1	-8	1	3	2	-1	-20
N#CC1=C(N)OC2=C(CC/C2=C\c2ccccc2Cl)C1c1ccccc1Cl (stereo not drawn)	-6	-18	-3	10	.	-69
Cc1c(C(=O)N2CCCCC2)c(S(=O)(=O)N2c3ccccc3CC2C)c(C)n1C (stereo not drawn)	.	.	2	.	1	.
SMILES	PKD1 kinase inh	Runt-SMMHC FRET	MEX-5 binding	Runt-CBFb FRET	RanGTP-Impb inh	EBV gp42 inh
O=C1c2cccc3c(N4CCCCC4)ccc(c23)C(=O)N1c1ccccc1O	-6	-120	-56*	-293	-244	40
O=C(CN1C(=O)c2ccc(Br)cc2C1=O)NCC1CCCO1 (stereo not drawn)	.	.	1	.	2	.
O=C(Nc1ccccc1Cl)Oc1ccc(Cl)cc1Cl	.	-6	2	2	3	-16
Cn1c(-c2ccccc2)cc(=O)c2ccccc21	-5	-1	-1	0	-1	-12
CC(NC(=O)c1ccccc1F)c1nnc(SCC(=O)NC2CCCC2)n1C (stereo not drawn)	.	.	-1	.	8	.
O=C(CN1C(=O)COc2ccc(S(=O)(=O)N3CCCC3)cc21)NC1CCCCCCC1	-9	-1	1	-1	0	-5
Cc1ccc(S(=O)(=O)c2cc3c(=O)n4ccccc4nc3n(C)c2=N)cc1C	.	.	-1	.	173*	.
COc1ccc(-c2cc(C(=O)OCC(=O)Nc3cc(C)on3)c3ccccc3n2)cc1OC	-10	-21	0	4	90*	-27
CN(C)CCCN(Cc1ccccc1)C(=S)Nc1ccc(OC(F)F)cc1	-7	3	-1	-1	18*	-7
Nc1c(C(=O)Nc2ccccc2)sc2nc3c(c(-c4ccco4)c12)CCC3	-4	-1	-5	12	-6	4
CCOC(=O)N1CCN(C(=O)c2cc3c(=O)n4ccccc4nc3s2)CC1	.	.	0	.	1	.
O=C(O)CCn1c(-c2ccccn2)nc2ccccc21	.	.	-1	.	8	.
COc1ccc(NC(=S)N2CCCCC2c2cccnc2)cc1 (stereo not drawn)	.	0	4	-2	5	-9
COc1ccc2[nH]c3c4c(ccc3c2c1)C(=O)C=CC4=O	.	24	.	55*	.	-9
Cc1ccc(C)c(S(=O)(=O)c2c(N)n(/N=C/c3ccco3)c3nc4ccccc4nc23)c1	1	67*	1	42	4	-15
COc1ccc(S(=O)(=O)CC(=O)c2cc3cc(Br)ccc3oc2=O)cc1	.	.	1	.	-4	.
O=C1CSCN1c1cc(Cl)ccc1Cl	75*	-1	-1	-1	-4	-11
Cc1csc2c(=O)sc(NC(=O)c3ccco3)nc12	.	59*	1	34	1	-20
Cc1ccccc1C(=O)NC1CCN(C(=O)Nc2ccc(F)cc2)CC1	.	.	-1	.	-1	.
CC1=NN(C(N)=S)C(=O)C1N=Nc1c(Cl)cc([N+](=O)[O-])cc1Cl (stereo not drawn)	.	.	-31*	.	-5	.
CCC(=O)Nc1sc2c(c1C(N)=O)CCN(C(C)=O)C2	-1	-3	2	.	1	-4
Cc1c(C=O)c2ccccn2c1C(=O)c1cccs1	-6	87*	-4	61*	1	35
COCCn1nnnc1SCC(=O)c1ccccc1	-8	-2	-2	84*	0	-24
O=C(NNC(=O)c1csc(-c2cccnc2)n1)c1ccccc1	.	-3	-26*	2	3	-11
CCC1=NN(C(=O)Cc2ccc([N+](=O)[O-])cc2)C(O)(c2ccncc2)C1 (stereo not drawn)	-1	-2	1	-2	18*	-1

Compound activity as filed in PubChem BioAssay.
